The source of these data is publication PMC7357173 (Toxicological Sciences, 2020).

Structures can show the parent of a compound that is named as a salt.

What all share (type): cell-based, human
One data set has as its system IL-8. Description: IL-8 secretion, ELISA of HepG2 supernatants. To be noted: HepG2, 24 h. The method, boiled down: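 HepG2 grown and exposed as for the other assays: 8 concentrations from DMSO stocks, 0.5% DMSO final, 37°C, 5% CO2, triplicate wells, one run. 50 µl of supernatant collected after the incubation and assayed for IL-8 by ELISA kit. Values divided by the plate median control, log2-transformed and fitted by Bayesian concentration–response modelling to give PoD.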
On the technique in general: In an ELISA, binding on a coated surface is turned into a signal by an enzyme label.

Data set [1] relates to HepG2 cells. Description: Mitochondrial ROS. To be noted: HepG2, all timepoints, highest concentration.
The subject of data set [2] is HepG2 cells. Description: Cellular ATP. The method, boiled down:
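HepG2 in supplemented MEM (10% FBS), kept below 85% confluence and ≤8 passages. Treated with 8-point dilutions from DMSO stocks (0.5% DMSO final) at 37°C, 5% CO2. Cellular ATP read by CellTiterGlo luminescence, normalized to vehicle wells as fold change. Run once, triplicate wells per concentration. PoD taken from Bayesian concentration–response fits.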

The test system of data set [3] is HepG2 cells. Description: Cellular stress panel as a whole. Particulars: for bioactivity group: HepG2 cellular stress panel. The method, boiled down:
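HepG2 exposed 1, 6 or 24 h to 8 nominal concentrations (0.5% DMSO), one run, 3 technical replicates each. Per-plate raw values divided by the median control and log2-transformed; concentrations log10-transformed. Bayesian fit with a Student's t (5 df) replicate model and well-position scale term. PoD found by linear interpolation; CDS is the fraction of 10 000 samples yielding a PoD.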

The subject of data set [4] is HepG2 cells. Kind of data set: Phospholipidosis. Particulars: HepG2, 24 h. An outline of the steps:
(§1)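 High-content imaging of HepG2 seeded at 10 000 (24 h) or 12 500 (6, 1 h) cells/well and adhered overnight. Triplicate wells at 8 concentrations, 0.5% DMSO. Mito-mass stained with a mitochondria-specific fluorescent dye; PLD detected by a dye conjugating to phospholipids. Cells fixed in 4% formaldehyde with Hoechst 33342 where required. Eight fields imaged per well (10×); intensity compared against vehicle wells.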

In data set [5] the test system is HepG2 cells. Description: Glutathione content.
Data set [6] deals with HepG2 cells. Kind of data set: Mitochondrial mass. To be noted: HepG2, 1, 6 and 24 h; subcytotoxic PoD. The method, boiled down:
as §1

Data set [7] has as its system HepG2 cells. Kind of data set: Oxygen consumption rate. An outline of the steps: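 HepG2 seeded at 16 000 cells/well, attached overnight, then treated 1, 6 or 24 h; the final 60 min was in unbuffered DMEM (10 mM glucose, 30 mM NaCl, 1 mM pyruvate, 2 mM L-alanyl-glutamine, pH 7.4, 37°C). Four baseline and six post-compound reads (3-min mix, 4-min read). Then oligomycin 1 μM, FCCP 0.5 μM and rotenone/antimycin A 1 μM each. Values baseline-normalized and corrected for nonmitochondrial OCR.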

As to `NC(=O)c1cccnc1` [Niacinamide, Nicotinamide], the “change in IL-8” value with IL-8 was “small but appreciable decrease”.

On to `Oc1cc(Cl)ccc1Oc1ccc(Cl)cc1Cl` [Triclosan], for which the “increase in mitochondrial superoxide (MitoROS)” value in the data set with HepG2 cells [1] was 2- to 4 fold. Also, the “change in cellular ATP” value in the data set with HepG2 cells [2] (HepG2, 6 h) is on record as “increase”; in the data set on HepG2 cells [2] (HepG2, 24 h) it was “reduction”.

Take `OCCOc1ccccc1` [Phenoxyethanol, 2-Phenoxyethanol]: the “concentration-responses among all 36 biomarkers” value in the data set with HepG2 cells [3] (HepG2, up to 1000 µM) is “no concentration-responses could be detected”.

As for `O=c1ccc2ccccc2o1` [Coumarin], the change in phospholipidosis result in the data set with HepG2 cells [4] was “decrease”. The “change in cellular ATP (lowest PoD)” value with HepG2 cells [2] (HepG2, 6 and 24 h) was “decrease”. Further, in the data set with HepG2 cells [5] (HepG2, 24 h), the change in glutathione result is “increase”. The “change in IL-8” value in the data set on IL-8 was “decrease”. The “all PoDs of the panel” value in the data set on HepG2 cells [3] (HepG2, around the top concentration tested) was about 1000 µM. This compound yielded a bioactivity group with HepG2 cells [3] of 1.

As to `COc1cccc2c1C(=O)c1c(O)c3c(c(O)c1C2=O)C[C@@](O)(C(=O)CO)C[C@@H]3O[C@H]1C[C@H](N)[C@H](O)[C@H](C)O1` [Doxorubicin, Doxorubicin hydrochloride], the “change in mitochondrial mass” value with HepG2 cells [6] is “increases”. In addition, the “change in cellular ATP” value with HepG2 cells [2] (HepG2, 6 h) is “increases”; with HepG2 cells [2] (HepG2, 24 h), “loss”. Also, the change in glutathione entry was “Increases” with HepG2 cells [5] (HepG2, 1 h) and “loss” in the data set with HepG2 cells [5] (HepG2, 24 h).

As for `CCc1ccc(CCOc2ccc(CC3SC(=O)NC3=O)cc2)nc1` (stereo not drawn) [Pioglitazone, Pioglitazone hydrochloride], the “change in OCR and reserve capacity” value is on record as “increase” in the data set with HepG2 cells [7] (HepG2, concentrations between 40 and 100 µM); “decrease” with HepG2 cells [7] (HepG2, concentrations up to 10 µM).

The compound `C[S+]([O-])CCCCN=C=S` [Sulforaphane, L-Sulforaphane] showed a bioactivity group with HepG2 cells [3] of 3.

In the case of `Cc1c(C)c2c(c(C)c1O)CCC(C)(COc1ccc(CC3SC(=O)NC3=O)cc1)O2` (stereo not drawn) [Troglitazone], the “effect on OCR” value in the data set on HepG2 cells [7] (HepG2, two highest concentrations (40 and 100 µM)) is given as “reduced the OCR near to zero”.

As for `O=C(O)Cc1ccccc1Nc1c(Cl)cccc1Cl` [Diclofenac, Diclofenac sodium salt], in the data set with HepG2 cells [3] (total Cmax of Table 2 vs nominal in vitro PoD), the “estimated plasma Cmax compared with minimum PoD” value is on record as “approximately one order of magnitude below the lowest PoD”.
